Data: ChEMBL document CHEMBL3098105, “7,7'-Diazaindirubin--a small molecule inhibitor of casein kinase 2 in vitro and in cells” (Bioorg Med Chem, 2014)

Tests used:
[1] = target: Fibroblast growth factor receptor 1 (Homo sapiens) (UniProt P11362); assay: Inhibition of FGF-R1 (unknown origin) assessed as residual activity at 1 uM relative to control
[2] = target: T1, Aurora kinase A (Homo sapiens) (UniProt O14965); assay: Inhibition of Aurora-A (unknown origin) assessed as residual activity at 1 uM relative to control
T1 sequence (whole entry): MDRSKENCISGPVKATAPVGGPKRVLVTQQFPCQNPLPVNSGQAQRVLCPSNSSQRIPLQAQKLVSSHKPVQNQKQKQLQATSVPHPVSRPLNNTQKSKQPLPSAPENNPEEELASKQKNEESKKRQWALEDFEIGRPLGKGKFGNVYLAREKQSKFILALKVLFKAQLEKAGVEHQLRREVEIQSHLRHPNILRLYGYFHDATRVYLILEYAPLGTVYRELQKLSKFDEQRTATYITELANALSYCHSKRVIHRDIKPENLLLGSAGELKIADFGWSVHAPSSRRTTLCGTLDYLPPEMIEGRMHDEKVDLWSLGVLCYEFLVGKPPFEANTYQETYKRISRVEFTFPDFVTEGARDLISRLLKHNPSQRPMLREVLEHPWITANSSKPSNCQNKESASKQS

[3] = Antiproliferative activity against human Hs 578T cells after 3 days by sulforhodamine B assay; type: functional; conditions: 72 h
How it was run: (§1)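 Tested in the NCI 60 cell line panel. GI50 is the concentration giving 50% inhibition of cell growth, and values are the mean of two series of tests.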

NCI-H522 = assay: Antiproliferative activity against human NCI-H522 cells after 3 days by sulforhodamine B assay; type: functional; conditions: NCI-H522, 72 h; how it was run: as §1
[4] = target: Protein-tyrosine kinase 2-beta (Homo sapiens) (UniProt Q14289); assay: Inhibition of human Pyk2 assessed as residual activity at 1 uM relative to control
Sequence of Protein-tyrosine kinase 2-beta (Homo sapiens) (Q14289 whole entry, looked up): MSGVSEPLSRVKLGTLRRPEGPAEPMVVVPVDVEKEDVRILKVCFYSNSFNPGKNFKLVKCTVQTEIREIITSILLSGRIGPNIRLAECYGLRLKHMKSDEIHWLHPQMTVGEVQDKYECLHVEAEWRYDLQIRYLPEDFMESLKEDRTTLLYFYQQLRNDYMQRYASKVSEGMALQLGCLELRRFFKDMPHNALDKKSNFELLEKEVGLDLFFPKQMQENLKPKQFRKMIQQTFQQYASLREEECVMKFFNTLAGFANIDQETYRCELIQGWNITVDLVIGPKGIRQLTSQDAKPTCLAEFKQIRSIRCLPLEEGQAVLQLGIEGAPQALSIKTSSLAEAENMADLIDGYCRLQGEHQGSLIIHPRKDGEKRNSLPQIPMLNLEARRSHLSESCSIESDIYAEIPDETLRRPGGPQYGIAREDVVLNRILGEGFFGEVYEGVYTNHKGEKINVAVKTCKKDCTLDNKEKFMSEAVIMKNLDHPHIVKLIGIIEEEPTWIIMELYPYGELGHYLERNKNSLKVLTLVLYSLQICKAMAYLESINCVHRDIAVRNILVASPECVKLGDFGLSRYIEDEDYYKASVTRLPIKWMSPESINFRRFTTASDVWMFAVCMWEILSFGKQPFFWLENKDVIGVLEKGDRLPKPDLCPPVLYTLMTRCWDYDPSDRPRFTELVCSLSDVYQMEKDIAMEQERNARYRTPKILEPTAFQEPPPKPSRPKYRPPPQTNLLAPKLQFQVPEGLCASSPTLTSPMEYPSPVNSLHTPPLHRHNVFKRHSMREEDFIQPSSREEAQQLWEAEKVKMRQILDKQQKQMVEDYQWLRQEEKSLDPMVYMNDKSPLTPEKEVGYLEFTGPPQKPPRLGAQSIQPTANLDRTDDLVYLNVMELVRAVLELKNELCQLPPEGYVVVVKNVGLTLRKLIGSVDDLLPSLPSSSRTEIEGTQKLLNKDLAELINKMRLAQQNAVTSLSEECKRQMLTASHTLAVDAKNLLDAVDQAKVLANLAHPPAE

[5] = target: Serine/threonine-protein kinase D2 (Homo sapiens) (UniProt Q9BZL6); assay: Inhibition of human PKD2 assessed as residual activity at 1 uM relative to control
A549 = assay: Antiproliferative activity against human A549 cells after 3 days by sulforhodamine B assay; type: functional; conditions: A549, 72 h; how it was run: as §1
HL-60 = assay: Antiproliferative activity against human HL60 cells after 3 days by sulforhodamine B assay; type: functional; conditions: HL-60, 72 h; how it was run: as §1
MCF7 = assay: Cell cycle arrest in human MCF7 cells assessed as accumulation at S phase at 0.5 uM after 24 hrs using propidium iodide staining by FACS analysis (reference value: 18.59%); type: functional
[6] = target: RAC-gamma serine/threonine-protein kinase (Homo sapiens) (UniProt Q9Y243); assay: Inhibition of human PKBgamma assessed as residual activity at 1 uM relative to control
[7] = target: 3-phosphoinositide-dependent protein kinase 1 (Homo sapiens) (UniProt O15530); assay: Inhibition of human PDK1 assessed as residual activity at 1 uM relative to control
[8] = target: Serine/threonine-protein kinase PAK 3 (Homo sapiens) (UniProt O75914); assay: Inhibition of human PAK3 assessed as residual activity at 1 uM relative to control
Sequence of Serine/threonine-protein kinase PAK 3 (Homo sapiens) (O75914 whole entry, looked up): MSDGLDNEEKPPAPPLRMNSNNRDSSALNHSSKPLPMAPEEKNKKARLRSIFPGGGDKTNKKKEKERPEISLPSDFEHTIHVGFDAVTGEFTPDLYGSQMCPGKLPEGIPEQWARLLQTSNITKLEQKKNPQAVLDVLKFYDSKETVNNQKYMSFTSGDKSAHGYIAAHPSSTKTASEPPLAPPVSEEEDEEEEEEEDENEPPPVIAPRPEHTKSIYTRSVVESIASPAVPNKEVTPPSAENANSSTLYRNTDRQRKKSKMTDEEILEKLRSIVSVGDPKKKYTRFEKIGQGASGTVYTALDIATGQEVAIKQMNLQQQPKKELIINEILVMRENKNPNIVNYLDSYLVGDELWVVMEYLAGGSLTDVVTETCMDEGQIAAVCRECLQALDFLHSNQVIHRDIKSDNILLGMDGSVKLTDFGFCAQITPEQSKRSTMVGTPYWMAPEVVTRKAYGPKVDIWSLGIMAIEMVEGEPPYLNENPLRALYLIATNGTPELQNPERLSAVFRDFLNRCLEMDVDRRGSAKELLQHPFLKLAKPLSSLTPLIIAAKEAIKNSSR

[9] = target: Serine/threonine-protein kinase PAK 4 (Homo sapiens) (UniProt O96013); assay: Inhibition of human PAK4 assessed as residual activity at 1 uM relative to control
[10] = target: Serine/threonine-protein kinase PAK 2 (Homo sapiens) (UniProt Q13177); assay: Inhibition of human PAK2 assessed as residual activity at 1 uM relative to control
[11] = target: Serine/threonine-protein kinase Nek2 (Homo sapiens) (UniProt P51955); assay: Inhibition of human NEK2 assessed as residual activity at 1 uM relative to control
[12] = target: Dual specificity mitogen-activated protein kinase kinase 6 (Homo sapiens) (UniProt P52564); assay: Inhibition of human MKK6 assessed as residual activity at 1 uM relative to control
Sequence of Dual specificity mitogen-activated protein kinase kinase 6 (Homo sapiens) (P52564 whole entry): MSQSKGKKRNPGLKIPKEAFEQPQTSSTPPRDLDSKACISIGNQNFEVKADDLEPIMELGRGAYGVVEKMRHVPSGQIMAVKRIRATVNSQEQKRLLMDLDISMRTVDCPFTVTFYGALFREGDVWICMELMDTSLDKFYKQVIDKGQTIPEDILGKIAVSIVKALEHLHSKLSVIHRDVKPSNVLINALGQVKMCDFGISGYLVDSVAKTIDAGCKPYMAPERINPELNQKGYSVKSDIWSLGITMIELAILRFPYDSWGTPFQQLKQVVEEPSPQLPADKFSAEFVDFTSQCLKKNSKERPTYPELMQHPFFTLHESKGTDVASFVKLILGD

[13] = target: Tyrosine-protein kinase Mer (Homo sapiens) (UniProt Q12866); assay: Inhibition of human Mer assessed as residual activity at 1 uM relative to control
[14] = target: Maternal embryonic leucine zipper kinase (Homo sapiens) (UniProt Q14680); assay: Inhibition of human MELK assessed as residual activity at 1 uM relative to control
[15] = target: Mitogen-activated protein kinase 1 (Homo sapiens) (UniProt P28482); assay: Inhibition of human MAPK2 assessed as residual activity at 1 uM relative to control
[16] = target: Tyrosine-protein kinase Lck (Homo sapiens) (UniProt P06239); assay: Inhibition of human Lck assessed as residual activity at 1 uM relative to control
Sequence of Tyrosine-protein kinase Lck (Homo sapiens) (P06239 2-509 limits assumed): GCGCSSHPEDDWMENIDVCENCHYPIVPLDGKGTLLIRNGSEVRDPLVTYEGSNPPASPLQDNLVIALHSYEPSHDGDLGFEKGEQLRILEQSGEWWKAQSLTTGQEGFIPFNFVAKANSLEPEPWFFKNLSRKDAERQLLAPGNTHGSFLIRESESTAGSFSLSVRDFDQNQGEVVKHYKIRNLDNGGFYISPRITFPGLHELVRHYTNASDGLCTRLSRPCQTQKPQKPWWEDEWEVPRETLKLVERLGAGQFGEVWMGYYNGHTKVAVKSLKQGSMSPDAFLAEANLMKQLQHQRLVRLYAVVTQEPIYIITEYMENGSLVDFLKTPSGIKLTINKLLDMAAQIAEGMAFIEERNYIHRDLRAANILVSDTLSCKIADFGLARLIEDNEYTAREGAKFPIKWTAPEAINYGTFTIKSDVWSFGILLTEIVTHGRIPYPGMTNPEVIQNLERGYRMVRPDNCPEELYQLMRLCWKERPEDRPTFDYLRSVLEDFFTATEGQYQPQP

[17] = target: Tyrosine-protein kinase JAK3 (Homo sapiens) (UniProt P52333); assay: Inhibition of human JAK3 assessed as residual activity at 1 uM relative to control
[18] = target: Tyrosine-protein kinase JAK2 (Homo sapiens) (UniProt O60674); assay: Inhibition of human JAK2 assessed as residual activity at 1 uM relative to control
[19] = target: Interleukin-1 receptor-associated kinase 1 (Homo sapiens) (UniProt P51617); assay: Inhibition of human IRAK1 assessed as residual activity at 1 uM relative to control
[20] = target: Rhodopsin kinase GRK7 (Homo sapiens) (UniProt Q8WTQ7); assay: Inhibition of human GRK7 assessed as residual activity at 1 uM relative to control
[21] = target: Vascular endothelial growth factor receptor 3 (Homo sapiens) (UniProt P35916); assay: Inhibition of human Flt4 assessed as residual activity at 1 uM relative to control
[22] = target: Focal adhesion kinase 1 (Homo sapiens) (UniProt Q05397); assay: Inhibition of human FAK assessed as residual activity at 1 uM relative to control
[23] = target: Epidermal growth factor receptor (Homo sapiens) (UniProt P00533); assay: Inhibition of human EGFR assessed as residual activity at 1 uM relative to control
Sequence of Epidermal growth factor receptor (Homo sapiens) (P00533 whole entry): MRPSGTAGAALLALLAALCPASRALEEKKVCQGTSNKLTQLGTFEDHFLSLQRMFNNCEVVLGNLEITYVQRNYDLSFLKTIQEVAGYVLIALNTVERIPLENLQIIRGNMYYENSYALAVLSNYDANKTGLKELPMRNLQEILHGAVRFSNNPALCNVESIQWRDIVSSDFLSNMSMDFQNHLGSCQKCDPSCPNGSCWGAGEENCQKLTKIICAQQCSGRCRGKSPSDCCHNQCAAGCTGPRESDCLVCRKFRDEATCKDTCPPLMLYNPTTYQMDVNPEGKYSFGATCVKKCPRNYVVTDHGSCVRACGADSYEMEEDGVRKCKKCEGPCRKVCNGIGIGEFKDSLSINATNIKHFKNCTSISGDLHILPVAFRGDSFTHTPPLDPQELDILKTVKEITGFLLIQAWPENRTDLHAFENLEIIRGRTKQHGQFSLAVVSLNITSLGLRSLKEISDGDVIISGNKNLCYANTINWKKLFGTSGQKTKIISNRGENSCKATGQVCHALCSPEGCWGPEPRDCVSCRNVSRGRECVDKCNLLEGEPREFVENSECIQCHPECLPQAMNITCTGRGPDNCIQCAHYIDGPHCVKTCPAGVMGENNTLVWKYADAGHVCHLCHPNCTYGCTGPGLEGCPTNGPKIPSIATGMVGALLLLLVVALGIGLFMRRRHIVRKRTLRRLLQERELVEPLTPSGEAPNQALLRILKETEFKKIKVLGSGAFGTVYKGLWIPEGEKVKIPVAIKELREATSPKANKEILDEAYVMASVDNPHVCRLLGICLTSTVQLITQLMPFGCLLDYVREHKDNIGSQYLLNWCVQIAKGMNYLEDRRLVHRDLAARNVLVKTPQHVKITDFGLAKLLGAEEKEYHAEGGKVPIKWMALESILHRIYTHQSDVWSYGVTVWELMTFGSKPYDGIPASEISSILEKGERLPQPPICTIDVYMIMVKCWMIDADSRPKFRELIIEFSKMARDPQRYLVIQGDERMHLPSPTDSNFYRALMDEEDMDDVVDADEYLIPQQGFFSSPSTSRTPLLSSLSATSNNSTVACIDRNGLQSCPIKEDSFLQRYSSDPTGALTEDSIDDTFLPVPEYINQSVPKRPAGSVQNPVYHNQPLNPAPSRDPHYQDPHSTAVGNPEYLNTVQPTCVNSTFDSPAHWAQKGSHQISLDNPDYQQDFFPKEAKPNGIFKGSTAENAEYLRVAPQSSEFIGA

[24] = target: Serine/threonine-protein kinase 17A (Homo sapiens) (UniProt Q9UEE5); assay: Inhibition of human DRAK1 assessed as residual activity at 1 uM relative to control
Sequence of Serine/threonine-protein kinase 17A (Homo sapiens) (Q9UEE5 whole entry): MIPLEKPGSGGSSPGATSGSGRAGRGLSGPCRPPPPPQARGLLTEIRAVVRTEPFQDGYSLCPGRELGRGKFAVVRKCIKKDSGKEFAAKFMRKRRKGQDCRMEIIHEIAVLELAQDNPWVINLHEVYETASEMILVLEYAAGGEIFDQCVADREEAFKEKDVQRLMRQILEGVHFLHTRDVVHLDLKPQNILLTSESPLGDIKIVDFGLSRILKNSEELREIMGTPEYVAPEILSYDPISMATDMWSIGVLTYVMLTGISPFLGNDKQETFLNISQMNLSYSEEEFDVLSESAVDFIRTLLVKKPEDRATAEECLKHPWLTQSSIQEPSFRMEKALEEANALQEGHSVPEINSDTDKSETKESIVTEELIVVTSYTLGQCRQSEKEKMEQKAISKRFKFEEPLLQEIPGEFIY

[25] = target: Tyrosine-protein kinase CSK (Homo sapiens) (UniProt P41240); assay: Inhibition of human CSK assessed as residual activity at 1 uM relative to control
[26] = target: CDK7/Cyclin H/MNAT1 (Homo sapiens) (UniProt P51946+P50613+P51948); assay: Inhibition of human CDK7/cyclinH/MAT1 assessed as residual activity at 1 uM relative to control; type: protein-complex assay
[27] = target: Serine/threonine-protein kinase BRSK2 (Homo sapiens) (UniProt Q8IWQ3); assay: Inhibition of human BrSK2 assessed as residual activity at 1 uM relative to control
Sequence of Serine/threonine-protein kinase BRSK2 (Homo sapiens) (Q8IWQ3 whole entry): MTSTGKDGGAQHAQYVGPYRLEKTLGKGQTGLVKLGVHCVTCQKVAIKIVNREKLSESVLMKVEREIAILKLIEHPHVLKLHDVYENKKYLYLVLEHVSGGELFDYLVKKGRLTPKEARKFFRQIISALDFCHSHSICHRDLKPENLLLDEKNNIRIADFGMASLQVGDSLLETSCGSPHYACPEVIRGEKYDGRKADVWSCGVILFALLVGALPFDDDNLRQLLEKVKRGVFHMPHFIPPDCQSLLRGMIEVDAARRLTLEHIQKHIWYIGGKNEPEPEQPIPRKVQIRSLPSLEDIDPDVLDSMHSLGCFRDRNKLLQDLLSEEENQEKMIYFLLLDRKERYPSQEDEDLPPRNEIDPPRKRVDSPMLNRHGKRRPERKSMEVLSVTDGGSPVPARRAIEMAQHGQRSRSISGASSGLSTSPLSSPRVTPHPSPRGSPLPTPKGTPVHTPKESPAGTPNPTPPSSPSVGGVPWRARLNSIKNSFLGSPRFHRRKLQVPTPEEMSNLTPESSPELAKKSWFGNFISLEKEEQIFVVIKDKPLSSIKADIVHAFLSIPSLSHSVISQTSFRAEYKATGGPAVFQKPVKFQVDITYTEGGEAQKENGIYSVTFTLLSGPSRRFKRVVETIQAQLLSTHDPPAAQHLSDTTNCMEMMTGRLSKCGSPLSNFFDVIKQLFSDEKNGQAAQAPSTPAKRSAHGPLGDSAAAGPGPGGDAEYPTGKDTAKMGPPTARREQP

[28] = target: Insulin-like growth factor 1 receptor (Homo sapiens) (UniProt P08069); assay: Inhibition of IGF1-R (unknown origin) assessed as residual activity at 10 uM relative to control
[29] = target: Aurora kinase C (Homo sapiens) (UniProt Q9UQB9); assay: Inhibition of Aurora-C (unknown origin) assessed as residual activity at 10 uM relative to control
Homo sapiens = organism: Homo sapiens; assay: Inhibition of S6K (unknown origin) assessed as residual activity at 1 uM relative to control

O=C1Nc2ncccc2/C1=C1/Nc2ncccc2C1=O
Activity [1]: 85%
Activity [2]: 85%
GI50 [3]: 1670 nM
GI50 (NCI-H522): 2180 nM
Activity [4]: 119%
Activity [5]: 100%
GI50 (A549): 236 nM
GI50 (HL-60): 1850 nM
Activity (MCF7): 17.48%
Activity [6]: 126%
Activity [7]: 97%
Activity [8]: 111%
Activity [9]: 108%
Activity [10]: 124%
Activity [11]: 101%
Activity [12]: 87%
Activity [13]: 95%
Activity [14]: 87%
Activity [15]: 104%
Activity [16]: 55%
Activity [17]: 85%
Activity [18]: 91%
Activity [19]: 89%
Activity [20]: 96%
Activity [21]: 68%
Activity [22]: 110%
Activity [23]: 120%
Activity [24]: 99%
Activity [25]: 122%
Activity [26]: 76%
Activity [27]: 108%
Activity [28]: 94%
Activity [29]: 76%
Activity (Homo sapiens): 109%
